The source of these data is ChEMBL document CHEMBL1124042, “Synthesis and potential antipsychotic activity of 1H-imidazo[1,2-c]pyrazolo[3,4-e]pyrimidines” (J Med Chem, 1988).

Assay [1] has as its system Mus musculus. In words: Inhibition of induction of ataxia in mouse after intraperitoneal administration. Type of assay: functional. Particulars: ip.
Assay [2] deals with Mus musculus. In words: Inhibition of locomotor activity in mouse after intraperitoneal administration. The class given is functional.
Assay [3] has as its system Rattus norvegicus. Description: Inhibition of Sidman avoidance in rats after peroral administration. Type of assay: functional. Particulars: po. In outline: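 Continuous (Sidman) avoidance responding in rats with oral dosing. At least three doses per drug, four animals per dose. ED50 reported ± SEM.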
The subject of assay [4] is Rattus norvegicus. In words: Inhibition of shelf-jump avoidance in rats after peroral administration. The class given is functional. In outline: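 One-way shelf-jump conditioned avoidance responding in rats. ED50 determined from at least three doses (N = 9).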
Assay [5] is described as follows: Displacement of [3H]CHA (N6-Cyclohexyl adenosine) from rat brain adenosine A1 receptor. On the technique in general: Loss of bound radioactivity is the signal in a displacement assay; it reports binding, not function.
The target in a further assay is T1, Adenosine receptor A1 (Rattus norvegicus, UniProt P25099).
T1 sequence (P25099 whole entry): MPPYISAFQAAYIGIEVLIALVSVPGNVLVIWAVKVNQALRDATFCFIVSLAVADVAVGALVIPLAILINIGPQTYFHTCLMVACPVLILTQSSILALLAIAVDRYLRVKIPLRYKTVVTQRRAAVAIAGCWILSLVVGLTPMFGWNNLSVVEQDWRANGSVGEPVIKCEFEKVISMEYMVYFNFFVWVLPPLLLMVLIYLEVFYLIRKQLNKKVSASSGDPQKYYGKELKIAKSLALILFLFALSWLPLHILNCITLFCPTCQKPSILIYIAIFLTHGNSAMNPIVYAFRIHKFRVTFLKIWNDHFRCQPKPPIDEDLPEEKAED
In words: Displacement of [3H]-CHA (N6-Cyclohexyl adenosine) from adenosine A1 receptor in rat brain. The class given is tissue-based. The method in brief: (§1)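 Rat brain radioligand displacement binding. IC50 values (μM) were derived by nonlinear regression from four or five concentrations of compound.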

The test system of the next assay is Monkey. In words: Inhibition of Sidman avoidance in squirrel monkeys after the compound administered perorally. Type of assay: functional. The following applies: in Saimiri, po. The method in brief:
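Oral dosing in squirrel monkeys trained on continuous (Sidman) avoidance responding. ED50 reported ± SEM.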

For assay [6], the target named is Beta-1 adrenergic receptor (Rattus norvegicus, UniProt P18090). In words: Displacement of [3H]DHA (Dihydroalprenolol) from beta-1 adrenergic receptor in rat brain. The class given is tissue-based. The method in brief:
as §1

Assay [7] addresses Beta-2 adrenergic receptor (Rattus norvegicus, UniProt P10608). In words: Displacement of [3H]DHA (Dihydroalprenolol) from beta-2 adrenergic receptor in rat brain. Type of assay: tissue-based. In outline: as §1
Assay [8] has as its target Serotonin 1 (5-HT1) receptor (Rattus norvegicus, UniProt P28564+P30940+P19327+P28565). In words: Displacement of [3H]-5-HT from serotonin-1 neurotransmitter receptor in rat brain. Type of assay: tissue-based. In outline:
as §1

Where [9] appears, read: Mus musculus, ip, read-out: ED50.
Where [10] appears, read: Rattus norvegicus, po, read-out: ED50.

Molecules are shown by their SMILES. Where only a bound is given, the exact number is not on record here.

What is called ED50 is the dose at which the effect has come halfway, by size or by number of responders. A word on the IC50: it is the concentration that inhibits the measured activity by half.

Beta-2 adrenergic receptor, sequence (P10608 whole entry): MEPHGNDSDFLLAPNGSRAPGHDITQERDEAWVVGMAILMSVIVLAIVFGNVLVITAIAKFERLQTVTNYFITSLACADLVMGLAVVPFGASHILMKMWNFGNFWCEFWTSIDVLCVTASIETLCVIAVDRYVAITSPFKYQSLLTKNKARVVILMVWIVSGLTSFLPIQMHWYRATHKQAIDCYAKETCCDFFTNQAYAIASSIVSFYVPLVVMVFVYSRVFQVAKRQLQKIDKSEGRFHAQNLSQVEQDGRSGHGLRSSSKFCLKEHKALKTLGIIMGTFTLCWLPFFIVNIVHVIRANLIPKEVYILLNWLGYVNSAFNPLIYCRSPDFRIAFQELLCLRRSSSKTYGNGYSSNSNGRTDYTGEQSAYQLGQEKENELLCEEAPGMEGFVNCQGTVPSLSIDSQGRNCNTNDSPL
Beta-1 adrenergic receptor, sequence (P18090 whole entry): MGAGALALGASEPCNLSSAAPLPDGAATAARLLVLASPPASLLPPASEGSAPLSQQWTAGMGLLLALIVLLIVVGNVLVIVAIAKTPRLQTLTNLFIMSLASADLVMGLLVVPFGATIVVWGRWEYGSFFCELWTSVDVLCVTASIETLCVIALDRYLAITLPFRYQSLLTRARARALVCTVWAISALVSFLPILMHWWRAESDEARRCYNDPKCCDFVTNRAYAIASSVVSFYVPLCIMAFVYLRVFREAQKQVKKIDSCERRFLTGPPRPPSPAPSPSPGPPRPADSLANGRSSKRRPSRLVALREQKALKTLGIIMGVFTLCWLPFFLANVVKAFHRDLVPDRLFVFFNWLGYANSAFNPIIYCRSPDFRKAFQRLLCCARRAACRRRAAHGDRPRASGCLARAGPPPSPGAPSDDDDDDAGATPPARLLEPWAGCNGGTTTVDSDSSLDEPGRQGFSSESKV

On to `CC1=Nc2c(C)nn(C)c2C2=N[C@@H](C(C)C)CN12`, for which the 50% effective dose (ED50) with Mus musculus [1] is above 100 mg/kg; in the assay with Mus musculus [2] (setting [9]), 57.3 mg/kg.
As to `CCc1nc2c(C)nn(C)c2c2nc(C)cn12`, the figures for the ED50 in the assay on Mus musculus [1], with Rattus norvegicus [3] and in the assay with Mus musculus [2] (setting [9]) were above 100 mg/kg, 11.4 mg/kg and 36.8 mg/kg, respectively.
Take `CCn1nc(C)c2c1C1=NCC(c3ccccc3)N1C(C)=N2` (configuration not stated): the values for the ED50 with Mus musculus [1], in the assay with Mus musculus [2] (setting [9]) and with Rattus norvegicus [4] (setting [10]) were above 100 mg/kg, 75.5 mg/kg and above 100 mg/kg, respectively.
Turning to `Cc1nn(C)c2c1nc(C)n1cc(Cc3ccccc3)nc21`, the ED50 was above 100 mg/kg in the assay with Mus musculus [1], 83.3 mg/kg in the assay on Mus musculus [2] (setting [9]) and 86 mg/kg with Rattus norvegicus [4] (setting [10]).
`CCc1nc2c(C)nn(C)c2c2nc(C)c(Cl)n12`: the 50% effective dose (ED50) in the assay with Mus musculus [1] was above 100 mg/kg; in the assay on Mus musculus [2] (setting [9]) it was above 100 mg/kg; in the assay with Rattus norvegicus [4] (setting [10]), 100 mg/kg.
`Cc1nn(C)c2c1N=C(c1ccccc1)N1CC(C)N=C21` (configuration not stated): the figures for the median effective dose (ED50) in the assay on Mus musculus [1], in the assay on Mus musculus [2] (setting [9]) and in the assay with Rattus norvegicus [4] (setting [10]) were above 100 mg/kg, 62.5 mg/kg and 65 mg/kg, respectively.
The matching figures for `CCc1cn2c(CC)nc3c(C)nn(C)c3c2n1`: above 30 mg/kg, 20.6 mg/kg and 16 mg/kg.
On to `CC1=Nc2c(C)nn(C)c2C2=NC(C)C(C)N12` (stereo in doubt; cis), for which the ED50 in the assay with Mus musculus [2] came to 37.8 mg/kg; in the assay on Rattus norvegicus [4] it was 26 mg/kg.
As to `CCc1nc2c(C)nn(C)c2c2nccn12`, the results for the ED50 in the assay with Mus musculus [1], with Mus musculus [2] (setting [9]) and with Rattus norvegicus [4] (setting [10]) were above 100 mg/kg, 34.2 mg/kg and 15 mg/kg, respectively.
As for `Cc1nn(C)c2c1N=CN1CCN=C21`, the ED50 with Mus musculus [1] is above 100 mg/kg; with Mus musculus [2] (setting [9]), 39.3 mg/kg.
With `CC[C@H]1CN2C(C)=Nc3c(C)nn(C)c3C2=N1`, the ED50 is above 100 mg/kg in the assay on Mus musculus [1], 42.8 mg/kg in the assay on Mus musculus [2] (setting [9]) and 38 mg/kg in the assay on Rattus norvegicus [4] (setting [10]).
For `CCC1=Nc2c(C)nn(CC)c2C2=NC(C)CN12` (configuration not stated), the figures for the median effective dose (ED50) in the assay on Mus musculus [1], in the assay on Rattus norvegicus [3] and with Mus musculus [2] (setting [9]) were above 100 mg/kg, 15.8 mg/kg and 27.2 mg/kg, respectively.
Take `CSc1ccc2c(c1)N(CCC1CCCCN1C)c1ccccc1S2` (configuration not stated) [THIORIDAZINE]: the IC50 was above 10 µM in assay [5]; above 10 µM at Adenosine receptor A1; above 10 µM in [6]; above 10 µM in [7]; 8.7 µM in assay [8]. The median effective dose (ED50) in the assay with Monkey is 3.9 mg/kg; in the assay with Mus musculus [1], above 10 mg/kg; in the assay with Mus musculus [2] (setting [9]), 4.4 mg/kg; in the assay with Rattus norvegicus [4] (setting [10]), 5.8 mg/kg.
As to `CCn1nc(C)c2c1C1=NCCN1C(C)=N2`, the figures for the 50% effective dose (ED50) with Mus musculus [1], in the assay on Rattus norvegicus [3] and in the assay with Mus musculus [2] (setting [9]) were above 100 mg/kg, 15.3 mg/kg and 22.7 mg/kg, respectively.
Take `CC1=Nc2c(C)nn(C)c2C2=NC(C)C(C)N12` (stereo in doubt; trans): the ED50 with Mus musculus [1] was above 100 mg/kg; with Mus musculus [2] (setting [9]), 69.1 mg/kg.
The matching figures for `CCCn1nc(C)c2c1C1=NC(C)CN1C(C)=N2` (configuration not stated): above 100 mg/kg and 37.7 mg/kg.
As to `CC[C@@H]1CN2C(C)=Nc3c(C)nn(C)c3C2=N1`, the ED50 was above 100 mg/kg with Mus musculus [1], 61.1 mg/kg with Mus musculus [2] (setting [9]) and 12 mg/kg in the assay with Rattus norvegicus [4] (setting [10]).
For `CC1=Nc2c(C)nn(C)c2C2=NC(C)(C)CN12`, the 50% effective dose (ED50) in the assay with Mus musculus [1] is above 100 mg/kg; with Rattus norvegicus [3], 53.7 mg/kg; with Mus musculus [2] (setting [9]), 22.7 mg/kg.
Turning to `Cc1nc2c3c(nc(C)n2c1C)c(C)nn3C`, the ED50 was above 100 mg/kg in the assay on Mus musculus [1], 39.7 mg/kg with Mus musculus [2] (setting [9]) and 10 mg/kg in the assay on Rattus norvegicus [4] (setting [10]).
On to `CCC1=Nc2c(C)nn(C)c2C2=NCCN12`, for which the ED50 in the assay with Mus musculus [1] is above 100 mg/kg; with Rattus norvegicus [3], 24.4 mg/kg; with Mus musculus [2] (setting [9]), 22.8 mg/kg; in the assay with Rattus norvegicus [4] (setting [10]), 17 mg/kg.
For `Cc1nn(C)c2c1N=C(C(C)C)N1CC(C)N=C21` (configuration not stated), the ED50 in the assay on Mus musculus [1] is above 100 mg/kg; in the assay with Mus musculus [2] (setting [9]), above 100 mg/kg; in the assay with Rattus norvegicus [4] (setting [10]), 41 mg/kg.
For the molecule `O=C(CCCN1CCC(O)(c2ccc(Cl)cc2)CC1)c1ccc(F)cc1` [HALOPERIDOL], the ED50 was above 3 mg/kg in the assay with Mus musculus [1], 0.8 mg/kg in the assay with Rattus norvegicus [3], 0.27 mg/kg in the assay on Mus musculus [2] (setting [9]) and 0.3 mg/kg in the assay with Rattus norvegicus [4] (setting [10]).
With `CCn1nc(C)c2c1C1=NC(C)CN1C(C)=N2` (configuration not stated), the ED50 in the assay with Mus musculus [1] is above 100 mg/kg; in the assay on Rattus norvegicus [3] it was 14.8 mg/kg; in the assay with Mus musculus [2] (setting [9]) it was 25.7 mg/kg.
The matching figures for `CCC1=Nc2c(C)nn(C)c2C2=NC(C)CN12` (configuration not stated): above 100 mg/kg, 15.7 mg/kg and 21.6 mg/kg.
In the case of `CCc1nc2c(C)nn(C)c2c2ncc(C)n12`, the 50% effective dose (ED50) with Mus musculus [1] is above 100 mg/kg; in the assay on Mus musculus [2] (setting [9]), 35.5 mg/kg; with Rattus norvegicus [4] (setting [10]), 11 mg/kg.
Take `CCC1=Nc2c(C)nn(C)c2C2=NC(CC)CN12` (configuration not stated): the values for the median effective dose (ED50) with Mus musculus [1], in the assay on Mus musculus [2] (setting [9]) and with Rattus norvegicus [4] (setting [10]) were above 100 mg/kg, 21.7 mg/kg and 32 mg/kg, respectively.
Turning to `CC1=Nc2c(C)nn(C)c2C2=NC(C)CN12` (configuration not stated), the ED50 with Mus musculus [1] was above 100 mg/kg; with Mus musculus [2] (setting [9]), 32.1 mg/kg.
In the case of `Cc1cn2c(CC(=O)O)nc3c(C)nn(C)c3c2n1`, the median effective dose (ED50) in the assay with Mus musculus [1], in the assay with Mus musculus [2] (setting [9]) and in the assay with Rattus norvegicus [4] (setting [10]) was above 100 mg/kg throughout.
Regarding `CCC1=Nc2c(C)nn(C)c2C2=NCC(C)N12` (configuration not stated), the values for the ED50 in the assay on Mus musculus [1] and in the assay on Mus musculus [2] (setting [9]) were above 100 mg/kg and 28.3 mg/kg, respectively.
Regarding `Cc1nn(C)c2c1N=CN1CC(C)N=C21` (configuration not stated), the ED50 was above 100 mg/kg in the assay with Mus musculus [1] and 49.2 mg/kg with Mus musculus [2] (setting [9]).
As for `Cc1cn2c(C)nc3c(C)nn(C)c3c2n1`, the 50% effective dose (ED50) with Mus musculus [1] was above 100 mg/kg; with Mus musculus [2] (setting [9]), 73 mg/kg; in the assay on Rattus norvegicus [4] (setting [10]), below 32 mg/kg.
For the molecule `CCOC(=O)CC1=Nc2c(C)nn(C)c2C2=NC(C)CN12` (configuration not stated), the ED50 in the assay on Mus musculus [1], with Mus musculus [2] (setting [9]) and with Rattus norvegicus [4] (setting [10]) was above 100 mg/kg each time.
For the molecule `Cc1nn(C)c2c1N=C(Cc1ccccc1)N1CC(C)N=C21` (configuration not stated), the median effective dose (ED50) was above 100 mg/kg with Mus musculus [1], 21.9 mg/kg in the assay on Mus musculus [2] (setting [9]) and 62 mg/kg with Rattus norvegicus [4] (setting [10]).
For `Cc1nn(C)c2c1N=C(C1CC1)N1CC(C)N=C21` (configuration not stated), the figures for the ED50 with Mus musculus [1], in the assay with Mus musculus [2] (setting [9]) and in the assay on Rattus norvegicus [4] (setting [10]) were above 100 mg/kg, 46.1 mg/kg and 12 mg/kg, respectively.
